Results published in ChEMBL document CHEMBL1155235 (Eur J Med Chem, 2009).
pKi: −log10 of the molar value. The source made the active and inactive calls. The calls are words filed in the database; no cut-off is given here.

Key:
[1] = molecular target: T1, Cannabinoid receptor 1 (Rattus norvegicus, UniProt P20272); experiment: Displacement of [3H]SR141716A from CB1 receptor in rat cerebellar membrane after 90 mins by scintillation counting; assay type: cell membranes, Cerebellum
In short: (§1)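 Compounds were dissolved in DMSO, then diluted in 20 mM HEPES pH 7.4 with 1 mM MgCl2 and 0.5% fatty-acid-free BSA. Incubation was 30 °C for 90 min, stopped with ice-cold buffer and filtered on GF/C. Ki was derived by Cheng–Prusoff using fixed, independently measured Kd.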

[2] = molecular target: Cannabinoid receptor 1 (Mus musculus) (UniProt P47746); experiment: Agonist activity at CB1 receptor in CD1 mouse vas deferens assessed as inhibition of electrically-evoked contraction at 0.01 to 1 nM after 15 mins; assay type: functional, tissue-based
Sequence of Cannabinoid receptor 1 (Mus musculus) (P47746 whole entry): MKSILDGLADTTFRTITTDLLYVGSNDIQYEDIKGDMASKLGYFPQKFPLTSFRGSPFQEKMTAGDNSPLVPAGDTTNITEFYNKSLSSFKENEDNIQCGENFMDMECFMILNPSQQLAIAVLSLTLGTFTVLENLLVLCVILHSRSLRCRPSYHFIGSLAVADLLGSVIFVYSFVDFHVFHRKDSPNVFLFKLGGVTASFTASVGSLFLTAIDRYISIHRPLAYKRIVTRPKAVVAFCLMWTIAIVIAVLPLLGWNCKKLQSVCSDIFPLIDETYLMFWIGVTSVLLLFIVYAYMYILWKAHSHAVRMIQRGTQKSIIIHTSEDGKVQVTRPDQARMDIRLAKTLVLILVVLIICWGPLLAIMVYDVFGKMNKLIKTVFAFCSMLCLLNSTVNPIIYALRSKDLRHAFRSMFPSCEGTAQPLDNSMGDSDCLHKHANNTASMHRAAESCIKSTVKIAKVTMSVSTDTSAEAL
In short: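 Vasa deferentia from male CD-1 mice (25–30 g) cycled through 5 min stimulation (15 pulses per min, 70 V, 15 Hz, 2 ms) and 10 min rest, with isometric force recorded. Doses were added stepwise at 15 min intervals, and Krebs was replaced before each dose. Inhibition was read 15 min after each dose against the last pre-agonist contraction (100%). One curve was built per tissue.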

[3] = molecular target: T1, Cannabinoid receptor 1; experiment: Displacement of [3H]WIN-55212-2 from CB1 receptor in rat cerebellar membrane after 90 mins by scintillation counting; assay type: cell membranes, Cerebellum
In short: as §1, with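 “Cerebellar membranes incubated in triplicate with radioligand ([3H]SR141716A 0.4 nM; [3H]WIN-55212-2 1 nM) and compound at 10^-5 to 10^-12 M final. Compounds” for “Compounds”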

[4] = molecular target: T2, Cannabinoid receptor 2 (Rattus norvegicus) (UniProt Q9QZN9); experiment: Displacement of [3H]WIN-55212-2 from CB2 receptor in rat cerebellar membrane at 10 uM after 90 mins by scintillation counting; assay type: cell membranes; conditions: Cerebellum
T2 sequence (whole entry): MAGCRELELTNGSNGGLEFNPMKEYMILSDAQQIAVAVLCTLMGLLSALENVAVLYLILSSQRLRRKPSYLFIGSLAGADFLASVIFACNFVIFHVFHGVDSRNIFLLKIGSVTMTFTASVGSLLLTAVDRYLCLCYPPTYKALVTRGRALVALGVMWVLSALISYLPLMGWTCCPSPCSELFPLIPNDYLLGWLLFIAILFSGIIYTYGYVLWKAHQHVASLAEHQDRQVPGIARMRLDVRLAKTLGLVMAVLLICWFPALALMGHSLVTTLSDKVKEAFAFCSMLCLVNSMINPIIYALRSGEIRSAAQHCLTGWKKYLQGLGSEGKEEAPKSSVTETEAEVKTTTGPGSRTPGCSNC

[5] = molecular target: T2, Cannabinoid receptor 2 (Rattus norvegicus); experiment: Displacement of [3H]WIN-55212-2 from CB2 receptor in rat cerebellar membrane at 0.001 nM after 90 mins by scintillation counting; assay type: cell membranes; conditions: Cerebellum
[6] = molecular target: T3, Fatty-acid amide hydrolase 1 (Rattus norvegicus) (UniProt P97612); experiment: Inhibition of FAAH in rat brain homogenates assessed as membrane bound [3H]anandamide level at 1 uM relative to control; assay type: tissue-based; parameters: scale not given: the % may be the effect or the level left
T3 sequence (whole entry): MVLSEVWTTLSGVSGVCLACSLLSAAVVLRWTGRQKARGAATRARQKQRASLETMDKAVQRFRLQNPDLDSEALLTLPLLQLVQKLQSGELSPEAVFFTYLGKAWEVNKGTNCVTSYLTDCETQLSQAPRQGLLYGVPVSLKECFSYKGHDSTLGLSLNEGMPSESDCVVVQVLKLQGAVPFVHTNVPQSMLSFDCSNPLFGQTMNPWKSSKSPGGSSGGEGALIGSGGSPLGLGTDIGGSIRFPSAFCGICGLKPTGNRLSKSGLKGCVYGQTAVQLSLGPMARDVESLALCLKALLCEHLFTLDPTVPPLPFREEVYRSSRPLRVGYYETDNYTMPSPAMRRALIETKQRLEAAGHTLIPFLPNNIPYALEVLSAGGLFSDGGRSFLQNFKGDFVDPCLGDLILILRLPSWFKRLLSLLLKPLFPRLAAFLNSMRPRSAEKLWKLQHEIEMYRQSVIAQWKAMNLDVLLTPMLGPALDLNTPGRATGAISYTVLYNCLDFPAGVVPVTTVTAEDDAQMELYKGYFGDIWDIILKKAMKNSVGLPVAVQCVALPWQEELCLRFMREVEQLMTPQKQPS
In short: (§2)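 Brain membrane FAAH. Tissue was homogenized in 50 mM Tris pH 8 with 0.32 M sucrose, spun at 1000g for 5 min, and the supernatant spun at 45,000g for 30 min. The pellet was solubilized in Tris at 0–4 °C, protein measured by Bradford, and samples stored at −70 °C. Substrate was arachidonyl-[1-3H]-ethanolamide, and [3H]ethanolamine was counted in the aqueous phase after chloroform extraction. Conditions were linear in time and protein; activity is given as % of control at 10^-6 and 10^-7 M.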

[7] = molecular target: T3, Fatty-acid amide hydrolase 1 (Rattus norvegicus); experiment: Inhibition of FAAH in rat brain homogenates assessed as membrane bound [3H]anandamide level at 0.1 uM relative to control; assay type: tissue-based; parameters: scale not given: the % may be the effect or the level left; in short: as §2

T1 sequence (P20272 whole entry): as the sequence (P47746 whole entry) above, with D95E counted along it

| Structure (SMILES) | pKi [1] | inhibition [2] | pKi [3] | Activity [4] | Activity [5] | Activity [6] | Activity [7] |
| --- | --- | --- | --- | --- | --- | --- | --- |
| CCCCC/C=C\C/C=C\C/C=C\C/C=C\CCCCNS(=O)(=O)NCCC | 5.63 | inactive | – | – | – | – | – |
| CCCCC/C=C\C/C=C\CCCCCCCCNS(=O)(=O)NCCC | 5.14 | inactive | – | – | – | – | – |
| CC(NS(N)(=O)=O)C12CC3CC(CC(C3)C1)C2 (configuration not stated) | – | inactive | – | – | – | – | – |
| CCCNS(=O)(=O)NC12CC3CC(CC(C3)C1)C2 | 5.07 | inactive | 5.37 | inactive | inactive | 92.6% | 90.4% |
| CCCCC/C=C\C/C=C\C/C=C\C/C=C\CCCCNS(N)(=O)=O | 5.40 | inactive | – | – | – | – | – |
| CCCNS(=O)(=O)NC(C)C12CC3CC(CC(C3)C1)C2 (configuration not stated) | < 5.00 | inactive | < 4.00 | inactive | inactive | – | – |
| CCCCCCCC/C=C\CCCCCCCCNS(=O)(=O)NCCC | < 5.00 | inactive | – | – | – | 96.5% | 101% |
| NS(=O)(=O)NC1C2CC3CC(C2)CC1C3 (configuration not stated) | – | inactive | – | – | – | – | – |

The next lines start with the values.

| pKi [1] | inhibition [2] | pKi [3] | Activity [4] | Activity [5] | Activity [6] | Activity [7] | Structure (SMILES) |
| --- | --- | --- | --- | --- | --- | --- | --- |
| 5.04 | inactive | < 5.00 | inactive | inactive | 110% | 109% | CCCCCCCCCCCCCCCCCCNS(=O)(=O)NCCC |
| – | – | – | – | – | 103% | 114% | CCCCCCCCCCCCCCCCNS(N)(=O)=O |
| < 5.00 | inactive | – | – | – | 99.4% | 106% | CCCCCCCCCCCCCCCCCCNS(N)(=O)=O |
| – | – | – | – | – | 109% | 109% | CCCCCCCCCCCCCCNS(N)(=O)=O |
| 5.18 | inactive | < 5.00 | inactive | inactive | – | – | CCCNS(=O)(=O)NC1C2CC3CC(C2)CC1C3 (configuration not stated) |
| 5.72 | inactive | – | – | – | 102% | 100% | CCCCCCCC/C=C\CCCCCCCCNS(N)(=O)=O |
| – | – | – | – | – | 99.3% | 108% | CCCCCCCCCCCCNS(N)(=O)=O |
| 5.19 | inactive | – | – | – | – | – | CCCCC/C=C\C/C=C\CCCCCCCCNS(N)(=O)=O |
